Results reported in ChEMBL document CHEMBL3244185, “Synthesis and antiprotozoal activity of 2,5-bis(4-guanylphenyl)furans” (J Med Chem, 1977).
Calls of active or inactive are those of the source. No cut-off for these calls is given here.

Tests used:
[1] = tested on: Trypanosoma brucei rhodesiense; experiment: Antitrypanosomal activity against Trypanosoma rhodesiense CT infected in ICR/HA Swiss mouse assessed as 30-day increase in survival time at 320 mg/kg relative to control; type: functional, organism-based; set-up: dose 320 mg/kg
Summary of the method: (§1)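 Mice infected with T. rhodesiense, dosed per mg of compound per kg body weight, five mice per dose level. A cure means survival extended 30 days beyond untreated controls, so at most five cures per dose. Non-curative effects are given as ΔMST, the gain in mean survival time in days versus controls. Toxic deaths are flagged separately.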

[2] = tested on: Trypanosoma brucei rhodesiense; experiment: Antitrypanosomal activity against Trypanosoma rhodesiense CT infected in ICR/HA Swiss mouse assessed as 30-day increase in survival time at 20 mg/kg relative to control; type: functional, organism-based; set-up: dose 20 mg/kg; summary of the method: as §1
[3] = tested on: Trypanosoma brucei rhodesiense; experiment: Antitrypanosomal activity against Trypanosoma rhodesiense CT infected in ICR/HA Swiss mouse assessed as 30-day increase in survival time at 40 mg/kg relative to control; type: functional, organism-based; set-up: dose 40 mg/kg; summary of the method: as §1
[4] = tested on: Trypanosoma brucei rhodesiense; experiment: Antitrypanosomal activity against Trypanosoma rhodesiense CT infected in ICR/HA Swiss mouse assessed as increase in mean survival time at 2.5 mg/kg; type: functional
Summary of the method: (§2)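 Mice, five per dosage level, each dosed in mg of compound per kg body weight. ΔMST is the increase in mean survival time of treated over untreated infected controls, in days. A cure is a 30-day survival increase over controls, with at most five cures per dose. Deaths attributed to compound toxicity were scored as toxic deaths.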

[5] = tested on: Trypanosoma brucei rhodesiense; experiment: Antitrypanosomal activity against Trypanosoma rhodesiense CT infected in ICR/HA Swiss mouse assessed as 30-day increase in survival time at 80 mg/kg relative to control; type: functional, organism-based; set-up: dose 80 mg/kg; summary of the method: as §1
[6] = tested on: Trypanosoma brucei rhodesiense; experiment: Antitrypanosomal activity against Trypanosoma rhodesiense CT infected in ICR/HA Swiss mouse assessed as 30-day increase in survival time at 640 mg/kg relative to control; type: functional, organism-based; set-up: dose 640 mg/kg; summary of the method: as §1
[7] = tested on: Trypanosoma brucei rhodesiense; experiment: Antitrypanosomal activity against Trypanosoma rhodesiense CT infected in ICR/HA Swiss mouse assessed as 30-day increase in survival time at 160 mg/kg relative to control; type: functional, organism-based; set-up: dose 160 mg/kg; summary of the method: as §1
[8] = tested on: Trypanosoma brucei rhodesiense; experiment: Antitrypanosomal activity against Trypanosoma rhodesiense CT infected in ICR/HA Swiss mouse assessed as increase in mean survival time at 1.25 mg/kg; type: functional; summary of the method: as §2
[9] = tested on: Plasmodium berghei; experiment: Antimalarial activity against Plasmodium berghei infected in mouse up to 640 mg/kg, sc administered 72 hrs post infection; type: functional, organism-based; set-up: dose 640 mg/kg
Summary of the method: (§3)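 Antimalarial screen in P. berghei-infected mice, doses in mg/kg. The read-out is the gain in mean survival time of treated animals over untreated controls. Toxicity is recorded at the dose levels tested.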

[10] = tested on: Trypanosoma brucei rhodesiense; experiment: Antitrypanosomal activity against Trypanosoma rhodesiense CT infected in ICR/HA Swiss mouse assessed as 30-day increase in survival time at 5 mg/kg relative to control; type: functional, organism-based; set-up: dose 5 mg/kg; summary of the method: as §1
[11] = tested on: Trypanosoma brucei rhodesiense; experiment: Antitrypanosomal activity against Trypanosoma rhodesiense CT infected in ICR/HA Swiss mouse assessed as 30-day increase in survival time at 2.5 mg/kg relative to control; type: functional, organism-based; set-up: dose 2.5 mg/kg; summary of the method: as §1
[12] = tested on: Trypanosoma brucei rhodesiense; experiment: Antitrypanosomal activity against Trypanosoma rhodesiense CT infected in ICR/HA Swiss mouse assessed as 30-day increase in survival time at 10 mg/kg relative to control; type: functional, organism-based; set-up: dose 10 mg/kg; summary of the method: as §1
[13] = tested on: Trypanosoma brucei rhodesiense; experiment: Antitrypanosomal activity against Trypanosoma rhodesiense CT infected in ICR/HA Swiss mouse assessed as 30-day increase in survival time at 1.25 mg/kg relative to control; type: functional, organism-based; set-up: dose 1.25 mg/kg; summary of the method: as §1
[14] = tested on: Plasmodium berghei; experiment: Antimalarial activity against Plasmodium berghei infected in mouse assessed as increase in mean survival time at 640 mg/kg, sc administered 72 hrs post infection; type: functional; settings: route subcutaneous
[15] = tested on: Trypanosoma brucei rhodesiense; experiment: Antitrypanosomal activity against Trypanosoma rhodesiense CT infected in ICR/HA Swiss mouse assessed as 30-day increase in survival time at 0.83 mg/kg relative to control; type: functional, organism-based; set-up: dose 0.83 mg/kg; summary of the method: as §1
[16] = tested on: Mus musculus; experiment: Toxicity in ICR/HA Swiss mouse infected with Trypanosoma rhodesiense CT assessed as mortality at 320 mg/kg; type: organism-based; set-up: dose 320 mg/kg; settings: in vivo; summary of the method: as §2
[17] = tested on: Mus musculus; experiment: Toxicity in ICR/HA Swiss mouse infected with Trypanosoma rhodesiense CT assessed as mortality at 640 mg/kg; type: organism-based; set-up: dose 640 mg/kg; settings: in vivo; summary of the method: as §2
[18] = tested on: Mus musculus; experiment: Toxicity in ICR/HA Swiss mouse infected with Trypanosoma rhodesiense CT assessed as mortality at 160 mg/kg; type: organism-based; set-up: dose 160 mg/kg; settings: in vivo; summary of the method: as §2
[19] = tested on: Mus musculus; experiment: Toxicity in ICR/HA Swiss mouse infected with Trypanosoma rhodesiense CT assessed as mortality at 40 mg/kg; type: organism-based; set-up: dose 40 mg/kg; settings: in vivo; summary of the method: as §2
[20] = tested on: Trypanosoma brucei rhodesiense; experiment: Antitrypanosomal activity against Trypanosoma rhodesiense CT infected in ICR/HA Swiss mouse assessed as increase in mean survival time at 0.42 mg/kg; type: functional; summary of the method: as §2
[21] = tested on: Trypanosoma brucei rhodesiense; experiment: Antitrypanosomal activity against Trypanosoma rhodesiense CT infected in ICR/HA Swiss mouse assessed as increase in mean survival time at 0.83 mg/kg; type: functional; summary of the method: as §2
[22] = tested on: Trypanosoma brucei rhodesiense; experiment: Antitrypanosomal activity against Trypanosoma rhodesiense CT infected in ICR/HA Swiss mouse assessed as increase in mean survival time at 0.21 mg/kg; type: functional; summary of the method: as §2
[23] = tested on: Trypanosoma brucei rhodesiense; experiment: Antitrypanosomal activity against Trypanosoma rhodesiense CT infected in ICR/HA Swiss mouse assessed as increase in mean survival time at 5 mg/kg; type: functional; summary of the method: as §2
[24] = tested on: Plasmodium berghei; experiment: Antimalarial activity against Plasmodium berghei infected in mouse assessed as increase in mean survival time at 320 mg/kg, sc administered 72 hrs post infection; type: functional; settings: route subcutaneous
[25] = tested on: Mus musculus; experiment: Toxicity in mouse infected with Plasmodium berghei at 640 mg/kg, sc administered 72 hrs post infection; type: organism-based; set-up: dose 640 mg/kg, route subcutaneous; settings: in vivo; summary of the method: as §3

| Structure (SMILES) | Activity [1] | Activity [2] | Activity [3] | Activity [5] | Activity [6] | Activity [7] | Activity [9] | Activity [10] | Activity [12] | also measured |
| --- | --- | --- | --- | --- | --- | --- | --- | --- | --- | --- |
| Cc1c(-c2ccc([C+]3NCCN3)cc2)oc(-c2ccc([C+]3NCCN3)cc2)c1C.[Cl-].[Cl-] | Active | Active | Active | Active | Active | Active | inactive |  |  | Survival [4]: 18 days; Survival [8]: 1.8 days |
| Cc1c(-c2ccc([C+]3NCC(C)N3)cc2)oc(-c2ccc([C+]3NCC(C)N3)cc2)c1C (configuration not stated) |  |  |  |  |  |  | inactive |  |  |  |
| N[C+](N)c1ccc(-c2cc(Cl)c(-c3ccc([C+](N)N)cc3)o2)cc1 |  | Active |  |  |  |  | inactive | Active | Active | Activity [11]: Active; Activity [13]: Active |
| [Cl-].[Cl-].c1cc([C+]2NCCN2)ccc1-c1ccc(-c2ccc([C+]3NCCN3)cc2)o1 | Active |  | Active | Active |  | Active |  |  |  | Survival [14]: 5 days |
| Cc1cc(-c2ccc([C+](N)N)cc2)oc1-c1ccc([C+](N)N)cc1 | Active | Active | Active | Active |  | Active | inactive | Active | Active | Activity [15]: Active; Activity [11]: Active; Activity [13]: Active |
| CCN(CC)CCCN[C+](N)c1ccc(-c2ccc(-c3ccc([C+](N)NCCCN(CC)CC)cc3)o2)cc1 |  |  |  |  |  |  | inactive |  |  |  |
| Cc1c(-c2ccc([C+]3NCCCN3)cc2)oc(-c2ccc([C+]3NCCCN3)cc2)c1C.[Cl-].[Cl-] |  | Active | Active | Active |  |  | inactive |  | Active | Activity [16]: Toxic; Activity [17]: Toxic; Survival [8]: 3.2 days |
| CN1CCN(C)[C+]1c1ccc(-c2ccc(-c3ccc([C+]4N(C)CCN4C)cc3)o2)cc1.[Cl-].[Cl-] |  |  |  |  |  |  | inactive |  |  | Activity [18]: Toxic; Activity [17]: Toxic; Activity [19]: Toxic |
| N[C+](N)c1ccc(-c2oc(-c3ccc([C+](N)N)cc3)c(Cl)c2Cl)cc1.[Cl-].[Cl-] | Active | Active | Active | Active |  | Active | inactive |  | Active | Survival [20]: 0.4 days; Survival [4]: 6.2 days; Survival [21]: 0.8 days; Survival [22]: 0.2 days; Survival [8]: 2 days |
| CN1CCCN(C)[C+]1c1ccc(-c2ccc(-c3ccc([C+]4N(C)CCCN4C)cc3)o2)cc1.[Cl-].[Cl-] |  |  |  |  |  |  | inactive |  |  | Activity [18]: Toxic; Activity [17]: Toxic; Activity [19]: Toxic |
| N=C(N)c1ccc(/C=C/c2ccc(C(=N)N)cc2)cc1 | Active | Active | Active | Active | Active | Active |  | Active | Active | Activity [11]: Active |
| N=C(N)c1ccc(/C=C/c2ccc(C(=N)N)cc2O)cc1 | Active | Active | Active | Active | Active | Active |  | Active | Active | Activity [11]: Active |
| Cc1c(-c2ccc([C+](N)N)cc2)oc(-c2ccc([C+](N)N)cc2)c1Cl.[Cl-].[Cl-] | Active | Active | Active | Active |  | Active | inactive | Active | Active | Survival [22]: 2.1 days |
| CC1CN[C+](c2ccc(-c3ccc(-c4ccc([C+]5NCC(C)N5)cc4)o3)cc2)N1.[Cl-].[Cl-] (configuration not stated) | Active |  |  | Active | Active | Active | inactive |  |  | Survival [4]: 0.6 days; Survival [23]: 3.2 days |
| NNC(=O)c1ccc(-c2ccc(-c3ccc(C(=O)NN)cc3)o2)cc1 |  |  |  |  |  |  | inactive |  |  |  |
| N=C(N)c1ccc(OCCCCCOc2ccc(C(=N)N)cc2)cc1 | Active | Active | Active | Active | Active | Active |  | Active | Active |  |
| N[C+](N)c1ccc(-c2ccc(-c3ccc([C+](N)N)cc3)o2)cc1 | Active | Active | Active | Active | Active | Active | inactive | Active | Active |  |
| Cl.Cl.c1cc(-c2ccc(-c3ccc(C4=NCCCN4)cc3)o2)ccc1C1=NCCCN1 |  | Active | Active | Active |  | Active |  |  |  | Survival [24]: 12 days; Activity [25]: Toxic |
| Cc1c(-c2ccc([C+](N)N)cc2)oc(-c2ccc([C+](N)N)cc2)c1C | Active | Active | Active | Active |  | Active | inactive | Active | Active |  |
